Test [1] deals with T1, Adrenergic receptor alpha-2 (Rattus norvegicus, UniProt P22086+P19328+P22909).
T1 sequence (P22086 whole entry): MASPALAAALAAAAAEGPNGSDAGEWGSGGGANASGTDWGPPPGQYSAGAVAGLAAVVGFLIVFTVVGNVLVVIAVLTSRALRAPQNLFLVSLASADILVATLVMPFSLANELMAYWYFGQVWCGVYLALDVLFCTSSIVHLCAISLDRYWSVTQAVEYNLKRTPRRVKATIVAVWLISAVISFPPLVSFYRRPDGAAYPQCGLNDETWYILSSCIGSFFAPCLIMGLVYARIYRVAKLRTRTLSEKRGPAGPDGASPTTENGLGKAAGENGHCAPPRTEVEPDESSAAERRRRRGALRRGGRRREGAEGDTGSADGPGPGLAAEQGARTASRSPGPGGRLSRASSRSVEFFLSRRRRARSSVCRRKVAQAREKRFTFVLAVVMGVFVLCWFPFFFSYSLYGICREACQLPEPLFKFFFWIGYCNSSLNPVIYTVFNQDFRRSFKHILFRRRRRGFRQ
T1 sequence (P19328 whole entry): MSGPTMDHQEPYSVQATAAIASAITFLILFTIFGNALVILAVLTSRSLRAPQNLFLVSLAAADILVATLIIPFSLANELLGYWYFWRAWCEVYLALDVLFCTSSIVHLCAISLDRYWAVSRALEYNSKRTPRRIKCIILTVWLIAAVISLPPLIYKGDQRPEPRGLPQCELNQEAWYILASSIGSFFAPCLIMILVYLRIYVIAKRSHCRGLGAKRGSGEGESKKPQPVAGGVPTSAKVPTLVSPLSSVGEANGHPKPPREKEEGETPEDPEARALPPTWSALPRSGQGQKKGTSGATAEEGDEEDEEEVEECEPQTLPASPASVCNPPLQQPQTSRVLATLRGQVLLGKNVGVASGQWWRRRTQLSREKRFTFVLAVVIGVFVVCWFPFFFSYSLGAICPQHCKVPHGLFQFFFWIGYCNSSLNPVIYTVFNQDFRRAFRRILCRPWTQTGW
T1 sequence (P22909 whole entry): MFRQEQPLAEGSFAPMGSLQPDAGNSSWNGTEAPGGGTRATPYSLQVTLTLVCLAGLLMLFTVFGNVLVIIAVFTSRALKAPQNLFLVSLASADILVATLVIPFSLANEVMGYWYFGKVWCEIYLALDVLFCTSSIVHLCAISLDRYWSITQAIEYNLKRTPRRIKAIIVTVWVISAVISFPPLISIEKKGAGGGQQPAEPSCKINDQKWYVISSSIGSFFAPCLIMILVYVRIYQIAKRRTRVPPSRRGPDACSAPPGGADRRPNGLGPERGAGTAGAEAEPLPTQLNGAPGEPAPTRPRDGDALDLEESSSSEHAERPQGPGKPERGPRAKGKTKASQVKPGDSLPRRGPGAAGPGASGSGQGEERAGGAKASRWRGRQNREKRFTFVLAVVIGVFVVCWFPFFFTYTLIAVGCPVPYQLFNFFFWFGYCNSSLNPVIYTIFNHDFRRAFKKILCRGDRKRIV
Nature of the test: Binding affinity against Alpha-2 adrenergic receptor in rat cortex using [3H]-idazoxan as radioligand. Summed up: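 Competition binding on rat cortex with [³H]idazoxan (7 nM, about K_D) against a wide test range run in duplicate. Incubation was 30 min at 27 °C in 50 mM Tris-HCl, 5 mM CaCl₂, 0.1% ascorbate and 10 mM pargyline. Assays were ended by rapid filtration and read by scintillation. Values are pK_i or pIC₅₀, mean of n ≥ 3.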

For test [2], the target named is Beta-2 adrenergic receptor (Canis lupus familiaris) (UniProt P54833). Nature of the test: Binding affinity towards Beta adrenergic receptor.
A further test is filed under the species Oryctolagus cuniculus. Nature of the test: Binding affinity against 5-hydroxytryptamine 1D receptor using rabbit saphenous vein assay. In kind it is tissue-based. The procedure, abridged: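 Male New Zealand White rabbit saphenous vein rings (4–5 mm) in Krebs–Henseleit at 37 °C, pH 7.4, gassed with 95% O₂:5% CO₂, under 2 g passive force. Tissues got 30 min pargyline (500 μM) and phenoxybenzamine (0.3 μM), then were washed and checked with 1 μM 5-HT. A cumulative 5-HT curve was followed 60 min later by a test agonist curve. Potency is p[A₅₀]; α is test max/5-HT max; n ≥ 3.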

Test [3] addresses Adrenergic receptor alpha-2 (Homo sapiens) (UniProt P08913+P18825+P18089). To be noted: Oryctolagus cuniculus; Saphenous vein.
Test [4] addresses Histamine H1 receptor (Homo sapiens) (UniProt P35367). Nature of the test: Binding affinity against H1 receptor using rabbit saphenous vein assay. In kind it is tissue-based. To be noted: Oryctolagus cuniculus, target entry is the homologue from another species.
Test [5] addresses 5-hydroxytryptamine receptor 1B (Homo sapiens, UniProt P28222). Nature of the test: Binding affinity against 5-hydroxytryptamine 1D receptor beta using rabbit saphenous vein assay. In kind it is tissue-based. Summed up:
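Saphenous vein rings (4–5 mm) from male New Zealand White rabbits, in Krebs–Henseleit buffer at 37 °C, pH 7.4, gassed 95% O2/5% CO2, 2 g passive force. Pretreated with pargyline (500 μM) and phenoxybenzamine (0.3 μM) for 30 min, then washed. A cumulative 5-HT curve was followed after 60 min by a curve to the test agonist. p[A50] and α relative to 5-HT maximum were derived; mean of n ≥ 3.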

Test [6] deals with Muscarinic acetylcholine receptor M3 (Homo sapiens) (UniProt P20309). Nature of the test: Binding affinity against Muscarinic acetylcholine receptor M3 using rabbit saphenous vein assay. Particulars: Oryctolagus cuniculus, target entry is the homologue from another species. In kind it is tissue-based.
Test [7] concerns the target Adrenergic receptor alpha-1 (Homo sapiens) (UniProt P35348+P25100+P35368). Nature of the test: Binding affinity against Alpha-1 adrenergic receptor using rabbit saphenous vein assay. In kind it is tissue-based. To be noted: Oryctolagus cuniculus, target entry is the homologue from another species.
The target in test [8] is T2, 5-hydroxytryptamine receptor 1A (Homo sapiens) (UniProt P08908).
T2 sequence (whole entry): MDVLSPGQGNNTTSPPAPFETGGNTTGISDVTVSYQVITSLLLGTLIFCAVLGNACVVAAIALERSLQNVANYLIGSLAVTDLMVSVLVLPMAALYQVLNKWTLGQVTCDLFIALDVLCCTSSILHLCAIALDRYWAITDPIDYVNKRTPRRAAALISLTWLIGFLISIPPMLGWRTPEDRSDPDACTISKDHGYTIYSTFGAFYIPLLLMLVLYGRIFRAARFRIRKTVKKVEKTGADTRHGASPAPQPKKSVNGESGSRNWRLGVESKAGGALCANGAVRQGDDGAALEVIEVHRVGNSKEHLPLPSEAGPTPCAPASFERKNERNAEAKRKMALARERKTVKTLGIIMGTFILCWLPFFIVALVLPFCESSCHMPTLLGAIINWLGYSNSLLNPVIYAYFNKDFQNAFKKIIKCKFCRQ
Nature of the test: Binding affinity against 5-hydroxytryptamine 1 receptor using rabbit jugular vein assay in the presence of endothelium. Particulars: Oryctolagus cuniculus; target entry is the homologue from another species.

In test [9] the target is 5-hydroxytryptamine receptor 1D (Homo sapiens) (UniProt P28221). Nature of the test: The compound was tested for binding affinity against 5-HT1D receptor. Particulars: Oryctolagus cuniculus. Summed up:
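Rabbit saphenous vein rings (male New Zealand White; 4–5 mm) mounted on tungsten wires in Krebs–Henseleit buffer, pH 7.4, 37 °C, gassed with 95% O2/5% CO2, at 2 g passive force. Pretreated for 30 min with pargyline (500 μM) and phenoxybenzamine (0.3 μM), then washed. Cumulative 5-HT curve, then after 60 min a test agonist curve. Potency is p[A50]; α is test maximum/5-HT maximum; n ≥ 3.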

Beta-2 adrenergic receptor (Canis lupus familiaris), sequence (P54833 whole entry, looked up): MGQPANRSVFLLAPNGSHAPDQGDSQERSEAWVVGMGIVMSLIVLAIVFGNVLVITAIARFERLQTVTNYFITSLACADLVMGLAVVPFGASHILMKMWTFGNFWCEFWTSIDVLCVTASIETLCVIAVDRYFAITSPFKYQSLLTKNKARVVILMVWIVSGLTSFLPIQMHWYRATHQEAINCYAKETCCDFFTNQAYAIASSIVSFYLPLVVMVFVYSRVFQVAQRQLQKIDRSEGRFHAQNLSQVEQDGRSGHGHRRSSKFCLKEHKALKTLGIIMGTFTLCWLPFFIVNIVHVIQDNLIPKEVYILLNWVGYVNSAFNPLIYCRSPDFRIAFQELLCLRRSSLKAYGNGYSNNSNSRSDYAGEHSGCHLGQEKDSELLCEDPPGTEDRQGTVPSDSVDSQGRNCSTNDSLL
Histamine H1 receptor (Homo sapiens), sequence (P35367 whole entry): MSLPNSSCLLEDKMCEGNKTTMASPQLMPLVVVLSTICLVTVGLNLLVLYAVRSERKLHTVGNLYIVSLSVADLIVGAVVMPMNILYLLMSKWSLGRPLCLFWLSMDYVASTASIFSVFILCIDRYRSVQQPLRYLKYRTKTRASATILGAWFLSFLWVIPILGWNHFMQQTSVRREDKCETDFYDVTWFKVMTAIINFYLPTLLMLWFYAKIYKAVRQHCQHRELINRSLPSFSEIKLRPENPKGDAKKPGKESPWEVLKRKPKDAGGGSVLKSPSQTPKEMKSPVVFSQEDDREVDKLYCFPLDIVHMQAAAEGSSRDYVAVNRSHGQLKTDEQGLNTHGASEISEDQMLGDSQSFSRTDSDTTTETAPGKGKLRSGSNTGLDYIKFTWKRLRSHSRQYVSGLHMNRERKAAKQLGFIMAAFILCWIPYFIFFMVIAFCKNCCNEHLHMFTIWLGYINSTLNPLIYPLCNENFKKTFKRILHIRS
5-hydroxytryptamine receptor 1B, sequence (P28222 whole entry): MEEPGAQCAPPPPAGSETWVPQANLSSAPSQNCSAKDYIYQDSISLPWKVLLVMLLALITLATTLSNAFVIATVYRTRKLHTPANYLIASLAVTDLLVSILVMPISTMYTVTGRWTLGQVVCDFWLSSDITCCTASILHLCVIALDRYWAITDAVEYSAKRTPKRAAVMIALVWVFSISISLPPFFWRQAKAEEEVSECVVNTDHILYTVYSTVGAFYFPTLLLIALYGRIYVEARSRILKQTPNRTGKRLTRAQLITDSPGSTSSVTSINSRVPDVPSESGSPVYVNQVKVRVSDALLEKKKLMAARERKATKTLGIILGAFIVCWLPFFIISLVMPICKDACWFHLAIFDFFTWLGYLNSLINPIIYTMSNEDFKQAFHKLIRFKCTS
5-hydroxytryptamine receptor 1D (Homo sapiens), sequence (P28221 whole entry): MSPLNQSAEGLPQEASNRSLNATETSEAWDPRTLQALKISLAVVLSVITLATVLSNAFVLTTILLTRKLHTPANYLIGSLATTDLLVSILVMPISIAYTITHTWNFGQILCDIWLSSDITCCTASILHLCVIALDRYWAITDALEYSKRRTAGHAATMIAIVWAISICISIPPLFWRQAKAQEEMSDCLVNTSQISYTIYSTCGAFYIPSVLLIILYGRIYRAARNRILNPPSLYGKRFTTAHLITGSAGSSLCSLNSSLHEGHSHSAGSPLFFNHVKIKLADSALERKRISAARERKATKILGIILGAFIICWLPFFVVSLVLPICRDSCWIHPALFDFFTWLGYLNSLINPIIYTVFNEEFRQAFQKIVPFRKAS
Muscarinic acetylcholine receptor M3 (Homo sapiens), sequence (P20309 whole entry, looked up): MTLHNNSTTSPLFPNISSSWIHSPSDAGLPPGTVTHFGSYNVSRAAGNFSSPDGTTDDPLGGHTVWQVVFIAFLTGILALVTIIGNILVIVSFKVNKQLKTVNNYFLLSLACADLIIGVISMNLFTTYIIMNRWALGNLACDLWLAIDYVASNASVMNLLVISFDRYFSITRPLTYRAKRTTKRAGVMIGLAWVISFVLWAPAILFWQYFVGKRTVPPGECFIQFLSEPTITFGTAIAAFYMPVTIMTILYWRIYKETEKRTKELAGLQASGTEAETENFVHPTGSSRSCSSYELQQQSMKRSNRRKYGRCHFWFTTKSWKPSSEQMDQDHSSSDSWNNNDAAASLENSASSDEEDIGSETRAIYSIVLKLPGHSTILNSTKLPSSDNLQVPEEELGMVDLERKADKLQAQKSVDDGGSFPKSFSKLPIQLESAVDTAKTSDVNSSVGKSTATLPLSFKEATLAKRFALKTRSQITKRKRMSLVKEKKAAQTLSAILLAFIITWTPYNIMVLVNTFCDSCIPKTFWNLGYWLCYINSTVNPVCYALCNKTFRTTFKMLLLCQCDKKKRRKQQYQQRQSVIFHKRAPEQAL

For orientation: Kd means a measure of binding affinity in units of concentration. Lower therefore signals higher affinity. Turning to `CN(C)CCc1c[nH]c2ccc(C[C@H]3COC(=O)N3)cc12` [ZOLMITRIPTAN], the figures for the Kd in test [1] and in test [5] were 7 nM and 1.5 nM, respectively. Moreover, the p[A50] is under 4 in test [2]; under 4.5 in the test filed under Oryctolagus cuniculus; 4.1 in [3]; 5.5 in test [4]; under 4.5 in test [6]; under 4 in test [7]. The p[A50] stood at 6.45 in test [8] and 6.8 in test [9].

These data come from ChEMBL document CHEMBL1128543, “Computer-aided design and synthesis of 5-substituted tryptamines and their pharmacology at the 5-HT1D receptor: discovery of compounds with potential anti-migraine properties” (J Med Chem, 1995).
